{"source": "paper PMC4636435", "about": "(Cell host & microbe, 2015)", "molecules": {"B1": {"name": "recombinant hCAP18, full-length human cathelicidin (natural protein)", "chain": "QVLSYKEAVLRAIDGINQRSSDANLYRLLDLDPRPTMDGDPDTPKPVSFTVKETVCPRTTQQSPEDCDFKKDGLVKRCMGTVTLNQARGSFDISCDKDNKRFALLGDFFRKSKEKIGKEFKRIVQRIKDFLRNLVPRTES"}, "B2": {"name": "hCAP18: full-length human cathelicidin precursor, recombinant, expressed from pET28a (protein)", "chain": "B1 chain", "modifications": "left off: His tag (from the vector pET28a), end not stated, state not stated"}, "B3": {"name": "recombinant M49 protein (natural protein)", "chain": "AEKKVEAKVEVAENNVSSVARREKELYDQIADLTDKNGEYLERIGELEERQKNLEKLEHQSQVAADKHYQEQAKKHQEYKQEQEERQKNQEQLERKYQREVEKRYQEQLQKQQQLETEKQISEASRKSLSRDLEASREAKKKVEADLAALTAEHQKLKEEKQISDASRQGLSRDLEASREAKKKVEADLAALTAEHQKLKEEKQISDASRQGLSRDLEASREAKKKVEADLAEANSKLQALEKLNKELEEGKKLSEKEKAELQARLEAEAKALKEQLAKQAEELAKLKGNQTPNAKVAPQANRSRSAMTQQKRTLPST"}}, "key": {"wild-type and Δemm1 GAS": {"tested_on": "wild-type and Δemm1 GAS", "assay": "Resistance of wild-type and Δemm1 GAS to antimicrobial peptides", "format": "cell-based, Streptococcus pyogenes (group A Streptococcus)", "details": "serum-free DMEM with 10% THB, 24 h; for M1-dependent protection of GAS from killing by the peptide: wild-type vs. Δemm1 GAS", "summary_of_the_method": "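GAS M1T1 5448 and isogenic Δemm1 were grown overnight at 37°C, diluted 1:40 in Todd-Hewitt broth, grown statically at 37°C to OD600 0.400, then PBS-washed. 2×10^5 bacteria in serum-free DMEM with phenol red and 10% THB were exposed to cathelicidin- or defensin-family peptides. MIC was the lowest concentration preventing growth after 24 h. Means ± s.d., n=3; ≥3 independent experiments.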"}, "recombinant M1 protein": {"tested_on": "recombinant M1 protein", "assay": "Pulldown with His-tagged recombinant M1 as bait / blot", "format": "binding, Streptococcus pyogenes (group A Streptococcus), M1T1"}, "human neutrophils": {"tested_on": "human neutrophils", "assay": "Neutrophil chemotaxis in transwell system", "format": "cell-based", "details": "1 h, 37°C, n=3"}, "[1]": {"molecular_target": "LL-37, human cathelicidin antimicrobial peptide (human)", "assay": "SPR"}, "cathelicidin": {"tested_on": "cathelicidin", "details": "human cells; ref Liu et al., 2006; cited from earlier work"}, "recombinant M49 protein": {"molecular_target": "T1, recombinant M49 protein (Streptococcus pyogenes (group A …, UniProt P16947 42-359))", "T1 sequence": "B3 chain", "assay": "SPR"}, "[2]": {"tested_on": "M1T1 GAS, wild-type vs. Δemm1", "assay": "FACS detection of cathelicidin on bacterial surface", "format": "cell-based, Streptococcus pyogenes (group A Streptococcus)", "details": "recombinant hCAP18, wild-type vs. Δemm1, anti-LL-37 antibody"}, "M1 protein": {"tested_on": "M1 protein", "assay": "SPR", "format": "binding, Streptococcus pyogenes (group A Streptococcus), M1T1", "details": "ratio of Kd M49 vs. M1, SPR"}}, "note": "“Also recorded” adds a separate entry of the source."}
{"molecule": "mCRAMP: active murine form of cathelicidin; de novo synthesis (Anaspec) (ISRLAGLLRKGGEKIGEKLKKIGQKIKNFFQKLVPQPE)", "values": [{"measurement": "M1-dependent protection of GAS from killing by the peptide", "setting": "wild-type and Δemm1 GAS", "value": "M1 protected GAS from killing"}, {"measurement": "binding and inhibition by M1 vs. M49", "setting": "recombinant M1 protein; statement in the in vivo section", "value": "M1 but not M49 binds and inhibits CRAMP"}]}
{"molecule": "N-formyl-Met-Leu-Phe [fMLP]", "values": [{"measurement": "stimulation of neutrophil chemotaxis", "setting": "human neutrophils", "value": "stimulated robust chemotaxis of neutrophils"}]}
{"molecule": "recombinant M1 protein (from UniProt Q99XV0) (natural protein)", "values": [{"measurement": "Kd", "setting": "[1]", "value": 1.18, "unit": "µM"}]}
{"molecule": "C=C1CC[C@H](O)C/C1=C/C=C1\\CCC[C@]2(C)[C@@H]([C@H](C)/C=C/[C@H](C)C(C)C)CC[C@@H]12", "note": "[vitamin D]", "values": [{"measurement": "induction of cathelicidin expression", "setting": "cathelicidin", "value": "strongly induces cathelicidin expression"}]}
{"molecule": "KR-20: processed form of cathelicidin expressed by keratinocytes in human skin; de novo synthesis (Anaspec) (KRIVQRIKDFLRNLVPRTES)", "values": [{"measurement": "M1-dependent protection of GAS from killing by the peptide", "setting": "wild-type and Δemm1 GAS", "value": "M1 protected GAS from killing"}]}
{"molecule": "B1", "values": [{"measurement": "Kd", "setting": "recombinant M49 protein", "value": 9.07, "unit": "µM"}]}
{"molecule": "B2", "values": [{"measurement": "binding to bacterial surface", "setting": "[2]", "value": "recombinant hCAP18 bound the GAS surface in an M1-dependent manner; also recorded: Δemm1 GAS binds significantly less hCAP18 than wild-type GAS"}, {"measurement": "antimicrobial activity", "setting": "wild-type and Δemm1 GAS; wild-type and Δemm1 GAS", "value": "lacked antimicrobial activity"}, {"measurement": "major cathelicidin form pulled down by M1 from neutrophil lysate", "setting": "recombinant M1 protein; whole lysates from neutrophils, Western blot with anti-LL-37 antibody", "value": "the major cathelicidin form detected was uncleaved hCAP18"}, {"measurement": "stronger binding of M1 compared to M49 protein (from Kd)", "setting": "M1 protein", "value": 10, "unit": "fold"}]}
{"molecule": "B3", "values": [{"measurement": "Kd", "setting": "[1]", "value": 62.7, "unit": "µM"}]}
